# Legend:
# Escherichia coli = assay: Antibacterial activity against Escherichia coli after 24 hrs by liquid growth inhibition assay; assay type: functional
# In short: (§1)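 Liquid growth inhibition (NCCLS-based broth method). Compounds dissolved in DMSO and liquid medium, incubated with bacteria at 2 × 10^8 cells/mL in PB medium (Bacto-tryptone 1%, NaCl 0.5%, pH 7.5), 35 °C, 24 h, constant agitation. Triplicate wells. Growth read as absorbance at 620 nm; MIC taken as lowest concentration inhibiting growth.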
# Micrococcus luteus = assay: Antibacterial activity against Micrococcus luteus after 24 hrs by liquid growth inhibition assay; assay type: functional; in short: as §1
Compound,MIC (Escherichia coli),MIC (Micrococcus luteus)
O=C1c2cccnc2-c2nccc3c2c1nc1ccccc13 [ASCIDIDEMIN],0.2 µM,0.3 µM
N=C1C2=C(NCCC2=O)c2nccc3c2c1nc1ccc(O)cc13 [CYSTODIMINE B],2.6 µM,10.5 µM
NCCc1c2c(c3nccc4c3c1Nc1ccccc1-4)NC(=O)CS2,1.1 µM,4.5 µM
NCCc1c2c3c(ccnc3c3ncsc13)-c1ccccc1N2,2.5 µM,2.5 µM
CC(=O)NCCc1c2c(c3nccc4c3c1Nc1ccccc1-4)NC(=O)CS2 [SHERMILAMINE B],2 µM,8 µM
O=C1c2c(O)ccnc2-c2nccc3c2c1nc1ccccc13,2.6 µM,10.5 µM
N=C1C2=C(NCCC2=O)c2nccc3c2c1nc1ccccc13 [CYSTODIMINE A],1.2 µM,2.4 µM
GENTAMICIN,0.08 µM,0.02 µM
CC(=O)NCCc1c2c3c(ccnc3c3ncsc13)-c1ccccc1N2 [KUANONIAMINE D],2.2 µM,17.4 µM
